Laboratory results reported in PMC4028150 (Chembiochem : a European journal of chemical biology, 2013).
Where a SMILES comes first, the peptide text is derived from it. Where no end group is shown, it is not given here.

T1: TRF1_(TRFH) (residues 58-268) (UniProt P54274 58-268)
T1 sequence (looked up): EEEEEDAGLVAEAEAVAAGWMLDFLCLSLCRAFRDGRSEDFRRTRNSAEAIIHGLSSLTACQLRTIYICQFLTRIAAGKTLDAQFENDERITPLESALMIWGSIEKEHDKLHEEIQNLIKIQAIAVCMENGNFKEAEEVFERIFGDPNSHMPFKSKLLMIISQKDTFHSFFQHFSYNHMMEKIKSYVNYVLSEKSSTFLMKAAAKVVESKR

B1: Control 1 (peptide)
peptide: SMTWRGKPAHMIFGKM-NH2
modifications: also: 7-hydroxycoumarin-3-carboxylic acid label, position not given here
B2: Control 2 (peptide)
peptide: KKMDVCGGLSD-NH2
modifications: also: 7-hydroxycoumarin-3-carboxylic acid label, position not given here
B3: Wild-Type peptide (Fbx4 residues 339-348) (peptide)
peptide: MPCFYLAHEL-NH2
modifications: also: 7-hydroxycoumarin-3-carboxylic acid label, position not given here
B4: Design 1 (designed binder)
peptide: MPIFWKFHRMSKMGTG-NH2
modifications: also: 7-hydroxycoumarin-3-carboxylic acid label, position not given here
B5: Design 3 (designed binder)
peptide: MPIFWKAHRMSKMGTG-NH2
modifications: also: 7-hydroxycoumarin-3-carboxylic acid label, position not given here
B6: Design 2 (designed binder)
peptide: MPIAWKFHRMSKMGTG-NH2
modifications: also: 7-hydroxycoumarin-3-carboxylic acid label, position not given here

Columns and labels:
[1] = system: SCF^Skp2 (p27 ubiquitination); experiment: In vitro p27 ubiquitination assay; assay type: biochemical; conditions: E1, hCdc34 (E2), Cks1, p27 phosphorylated by cyclin E-Cdk2, SCF^Skp2; 2 hrs, 30°C; Figure S3
[2] = molecular target: SCF^Fbx4 (Fbx4-dependent TRF1 ubiquitination) (UniProt P54274); experiment: In vitro TRF1 ubiquitination assay; assay type: biochemical; conditions: versus wild-type peptide (IC50 = 205.9 µM)
Method in brief: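 TRF1ΔMyb (E. coli; Ni-NTA, tag cleaved, gel filtration, Mono-Q/Mono-S) was prelabelled with GST-cyclin B/Cdk1 in 50 mM Tris pH 8.0, 10 mM MgCl2, 10 mM ATP and 2 µCi [γ-33P]ATP for 1 hr, then kinase-depleted on glutathione resin. It was incubated with E1, UbcH5a, SCFFbx4, ubiquitin, methylated ubiquitin, energy-regenerating system and increasing peptide at 30°C for 2.5 hrs. SDS-PAGE and phosphorimaging followed. IC50 came from loss of polyubiquitination.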

[3] = molecular target: T1, TRF1_(TRFH) (residues 58-268); experiment: fluorescence polarisation

| Molecule | effect on the ubiquitination of p27 [1] | decrease of IC50 compared to wild-type peptide [2] | Kd [3] [µM] |
| --- | --- | --- | --- |
| CC[C@H](C)[C@H](NC(=O)[C@@H]1CCCN1C(=O)[C@@H](N)CCSC)C(=O)N[C@@H](Cc1ccccc1)C(=O)N[C@@H](Cc1c[nH]c2ccccc12)C(=O)N[C@@H](CCCCN)C(=O)N[C@@H](Cc1ccccc1)C(=O)N[C@@H](Cc1c[nH]cn1)C(=O)N[C@@H](CCCNC(=N)N)C(=O)N[C@@H](CCSC)C(=O)N[C@@H](CO)C(=O)N[C@@H](CCCCN)C(=O)N[C@@H](CCSC)C(=O)NCC(=O)N[C@H](C(=O)NCC(N)=O)[C@@H](C)O [Design 1] (H-MPIFWKFHRMSKMGTG-NH2) | no effect | more than 6 fold |  |
| B1 |  |  | > 250 |
| B2 |  |  | > 10000 |
| B3 |  |  | 41.8 |
| B4 |  |  | 23.3 |
| B5 |  |  | 17.3 |
| B6 |  |  | 47.8 |
